Experiment [1] deals with T1, Cathepsin G (Homo sapiens, UniProt P08311).
T1 sequence (P08311 whole entry): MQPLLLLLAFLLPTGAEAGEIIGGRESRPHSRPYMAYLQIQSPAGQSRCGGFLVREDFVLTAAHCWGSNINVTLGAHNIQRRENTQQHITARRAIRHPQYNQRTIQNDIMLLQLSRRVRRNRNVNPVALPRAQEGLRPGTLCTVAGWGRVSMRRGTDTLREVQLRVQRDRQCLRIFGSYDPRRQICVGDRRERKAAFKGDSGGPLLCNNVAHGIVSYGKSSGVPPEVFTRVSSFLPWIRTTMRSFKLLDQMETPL
Kind of experiment: Inhibition of human cathepsin G using Suc-AAPF-MCA as substrate after 30 mins.

A short description of experiment [2]: Inhibition of bovine trypsin using Tos-GPR-AMC as substrate preincubated for 30 mins followed by substrate addition.
A short description of experiment [3]: Selectivity ratio of Ki for rat mast cell chymase to Ki for human cathepsin G. In outline:
(§1)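 Each Ki was determined after 30 min room-temperature protease–inhibitor equilibration, with chromogenic (405 nm) or fluorogenic (360/460 nm) substrate readout in Tris/NaCl buffer pH 8.0. Morrison Ki was fitted by non-linear regression, three independent triplicate experiments, and the off-target Ki was divided by the cathepsin G Ki.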

The species named for experiment [4] is Homo sapiens. Description: Selectivity ratio of Ki for recombinant KLK7 (unknown origin) to Ki for human cathepsin G. In outline:
as §1

The species named for experiment [5] is Homo sapiens. Kind of experiment: Selectivity ratio of Ki for human PR3 to Ki for human cathepsin G. In outline: as §1
Experiment [6] in a line: Selectivity ratio of Ki for bovine chymotrypsin to Ki for human cathepsin G. The gist of the method: as §1
The species entered for experiment [7] is Homo sapiens. Description: Selectivity ratio of Ki for human neutrophil elastase to Ki for human cathepsin G. In outline:
as §1

The target in experiment [8] is T2, Myeloblastin (Homo sapiens) (UniProt P24158).
T2 sequence (whole entry): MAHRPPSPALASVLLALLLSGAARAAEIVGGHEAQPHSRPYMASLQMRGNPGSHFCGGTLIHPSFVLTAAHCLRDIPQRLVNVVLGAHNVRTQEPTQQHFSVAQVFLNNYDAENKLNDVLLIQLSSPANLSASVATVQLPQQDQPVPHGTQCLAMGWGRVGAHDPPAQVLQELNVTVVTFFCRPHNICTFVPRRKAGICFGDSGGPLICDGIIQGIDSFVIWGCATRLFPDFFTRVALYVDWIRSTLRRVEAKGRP
Description: Inhibition of human PR3 at 10000 nM using Suc(OMe)-AAPV-MCA as substrate after 30 mins relative to control.

Experiment [9] has as its target T3, Chymase (Rattus norvegicus, UniProt P50339).
T3 sequence (P50339 whole entry): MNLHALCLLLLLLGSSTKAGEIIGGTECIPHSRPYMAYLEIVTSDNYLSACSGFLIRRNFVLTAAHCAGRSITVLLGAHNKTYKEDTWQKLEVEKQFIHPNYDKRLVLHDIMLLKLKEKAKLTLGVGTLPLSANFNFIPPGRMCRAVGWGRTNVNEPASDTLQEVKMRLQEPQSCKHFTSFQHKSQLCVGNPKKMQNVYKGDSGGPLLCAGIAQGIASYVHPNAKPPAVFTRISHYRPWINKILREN
Description: Inhibition of rat mast cell chymase using Suc-AAPF-pNA as substrate after 30 mins. In outline:
(§2)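 Inhibitor and protease were preincubated 30 min at room temperature. pNA substrate release was read at 405 nm for 5 min in 0.15 M NaCl, 0.1 M Tris·HCl pH 8.0, 0.005% Triton X-100, with 10% acetonitrile. Morrison Ki was obtained by non-linear regression from three independent triplicate experiments.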

Experiment [10] concerns the target Kallikrein-7 (Homo sapiens, UniProt P49862). Description: Inhibition of recombinant KLK7 (unknown origin) expressed in zymogen form in Pichia pastorisstrain X-33 using KHLY-pNA as substrate after 30 mins. In outline: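 Pro-KLK7 from Pichia supernatant was cation-exchange purified, activated with enterokinase (37°C, 2 h), repurified, and active-site titrated with α1-antitrypsin. After 30 min room-temperature equilibration with inhibitor, pNA hydrolysis was followed at 405 nm for 5 min in Tris/NaCl/Triton buffer pH 8.0 with 10% acetonitrile. Morrison Ki came from three independent triplicate runs.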

Experiment [11] can be described thus: Inhibition of bovine chymotrypsin using Suc(OMe)-AAPV-MCA as substrate after 30 mins. The arrangement: species or system Bos taurus. The gist of the method:
(§3)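 Protease and inhibitor equilibrated 30 min at room temperature, then MCA substrate added in assay buffer (0.15 M NaCl, 0.1 M Tris·HCl pH 8.0, 0.005% Triton X-100). Fluorescence was read at ex 360/em 460 nm over 10 min. Morrison Ki was fitted by non-linear regression from three independent triplicate experiments.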

Experiment [12] addresses T4, Myeloblastin (Homo sapiens, UniProt P24158).
T4 sequence (P24158 whole entry): T2 sequence (whole entry)
Description: Inhibition of human PR3 using Suc(OMe)-AAPV-MCA as substrate after 30 mins. The gist of the method: as §3

Experiment [13] concerns the target T5, Neutrophil elastase (Homo sapiens, UniProt P08246).
T5 sequence (P08246 whole entry): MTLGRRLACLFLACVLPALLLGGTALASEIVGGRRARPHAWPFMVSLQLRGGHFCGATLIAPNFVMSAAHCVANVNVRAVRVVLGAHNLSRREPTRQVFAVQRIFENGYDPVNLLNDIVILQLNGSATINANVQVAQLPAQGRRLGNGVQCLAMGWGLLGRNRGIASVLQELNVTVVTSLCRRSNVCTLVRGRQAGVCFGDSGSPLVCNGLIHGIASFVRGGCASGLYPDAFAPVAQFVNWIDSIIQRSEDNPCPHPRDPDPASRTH
Description: Inhibition of human neutrophil elastase using Suc(OMe)-AAPV-pNA as substrate after 30 mins. The gist of the method:
as §2

In experiment [14] the target is T6, Cathepsin G (Homo sapiens) (UniProt P08311).
T6 sequence (whole entry): T1 sequence (P08311 whole entry)
Kind of experiment: Inhibition of human cathepsin G assessed as decrease in angiotensin-2 generation from angiotensin-1 at 100 nM after 1.5 to 3 hrs by RP-UPLC/mass spectroscopic method. The following applies: in the assay text read “1.5 to 5 hrs” for “1.5 to 3 hrs”. The gist of the method: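 Cathepsin G (10 nM) was incubated with angiotensin I (10 µM) in assay buffer, with or without inhibitor at 100 nM. Aliquots were taken at 1.5, 3 and 5 h and quenched with 2% TFA. Angiotensin I cleavage and angiotensin II formation were analysed by RP-UPLC and electrospray mass spectrometry.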

Experiment [15] is filed under the species Homo sapiens. Description: Selectivity ratio of Ki for human plasmin to Ki for human cathepsin G. The gist of the method: as §1
Experiment [16] is filed under the species Homo sapiens. Description: Selectivity ratio of Ki for human alpha-thrombin to Ki for human cathepsin G. In outline: as §1
Experiment [17] is described as follows: Selectivity ratio of Ki for bovine trypsin to Ki for human cathepsin G. In outline:
as §1

The target of experiment [18] is T7, Plasminogen (Homo sapiens, UniProt P00747). Description: Inhibition of human plasmin at 10000 nM using Ac-RM(O2)YRpNA as substrate after 30 mins.
The target of experiment [19] is T8, Prothrombin (Homo sapiens, UniProt P00734). Description: Inhibition of human alpha-thrombin at 10000 nM using Glt-Gly-Arg-MCA as substrate after 30 mins.
The species entered for experiment [20] is Bos taurus. Kind of experiment: Inhibition of bovine chymotrypsin at 10000 nM using Suc(OMe)-AAPV-MCA as substrate after 30 mins relative to control.
Experiment [21] has as its target T7, Plasminogen. Description: Inhibition of human plasmin using Ac-RM(O2)YRpNA as substrate after 30 mins. In outline: as §2
Experiment [22] has as its target T8, Prothrombin. Kind of experiment: Inhibition of human alpha-thrombin using Glt-Gly-Arg-MCA as substrate after 30 mins. In outline: as §3
Experiment [23] is described as follows: Inhibition of bovine trypsin using Boc-QAR-MCA as substrate after 30 mins. Also on record: species or system Bos taurus. In outline:
as §3

Calls of active or inactive are those of the source. No cut-off for these calls is given here. Positions of bridges follow the written chain, without caps; N, C: chain ends. Non-standard residues stand in square brackets, D forms with d. Residues, ends and D or L forms follow the SMILES beside them. ξ: configuration not given here. Phe(4-guanidino) = N=C(N)Nc1ccc(C[C@H](N)C(=O)O)cc1; ξNle = CCCCC(N)C(=O)O

What is called Ki is a measure of affinity in units of concentration, obtained from inhibition or displacement. In general, inhibition refers to the percentage by which the read-out fell short of the control.

Sequence of Kallikrein-7 (P49862 whole entry): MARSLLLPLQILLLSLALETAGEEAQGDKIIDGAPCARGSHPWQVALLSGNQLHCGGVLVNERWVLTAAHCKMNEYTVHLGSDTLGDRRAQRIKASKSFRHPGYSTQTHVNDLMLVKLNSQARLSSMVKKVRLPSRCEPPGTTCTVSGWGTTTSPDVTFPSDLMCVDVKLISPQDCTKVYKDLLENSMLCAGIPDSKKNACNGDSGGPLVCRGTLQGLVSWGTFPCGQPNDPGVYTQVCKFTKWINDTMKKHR
T7 sequence (P00747 97-580 limits assumed): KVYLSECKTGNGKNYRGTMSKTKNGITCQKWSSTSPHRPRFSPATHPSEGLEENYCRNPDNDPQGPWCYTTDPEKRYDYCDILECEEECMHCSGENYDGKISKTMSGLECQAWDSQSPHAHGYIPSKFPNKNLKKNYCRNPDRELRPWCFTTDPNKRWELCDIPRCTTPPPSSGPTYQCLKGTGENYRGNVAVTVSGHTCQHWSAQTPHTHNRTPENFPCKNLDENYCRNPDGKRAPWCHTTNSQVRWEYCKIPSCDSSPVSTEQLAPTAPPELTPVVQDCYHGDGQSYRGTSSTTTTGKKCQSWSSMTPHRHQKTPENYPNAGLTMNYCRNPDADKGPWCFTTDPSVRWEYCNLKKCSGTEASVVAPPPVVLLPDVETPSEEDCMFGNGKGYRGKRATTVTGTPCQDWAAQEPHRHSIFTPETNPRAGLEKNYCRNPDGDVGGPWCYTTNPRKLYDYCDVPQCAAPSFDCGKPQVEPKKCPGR
T7 sequence (P00747 581-810 limits assumed): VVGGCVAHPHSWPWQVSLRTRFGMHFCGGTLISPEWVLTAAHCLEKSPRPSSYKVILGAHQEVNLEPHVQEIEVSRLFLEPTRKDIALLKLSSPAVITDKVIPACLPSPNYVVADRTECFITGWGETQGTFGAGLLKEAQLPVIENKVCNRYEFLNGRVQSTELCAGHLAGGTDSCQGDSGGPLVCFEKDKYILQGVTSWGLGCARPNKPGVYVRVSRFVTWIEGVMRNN

Regarding `CC[C@H](C)[C@@H]1NC(=O)[C@@H]2CCCN2C(=O)[C@@H]2CCCN2C(=O)[C@H]([C@@H](C)CC)NC(=O)[C@H](CO)NC(=O)[C@H](CCCCN)NC(=O)[C@H]([C@@H](C)O)NC(=O)[C@@H]2CSSC[C@H](NC1=O)C(=O)N[C@@H](Cc1ccccc1)C(=O)N1CCC[C@H]1C(=O)N[C@@H](CC(=O)O)C(=O)NCC(=O)N[C@@H](CCCNC(=N)N)C(=O)N2`, the results for the Ki in experiment [1] and in experiment [2] were 730 nM and 0.0017 nM, respectively.

For `CCCCC1NC(=O)[C@@H]2CSSC[C@H](NC(=O)[C@H]([C@@H](C)CC)NC(=O)[C@@H]3CCCN3C(=O)[C@@H]3CCCN3C(=O)[C@H](CC(=O)O)NC(=O)[C@H](CO)NC(=O)[C@H](Cc3ccccc3)NC1=O)C(=O)N[C@@H](Cc1ccccc1)C(=O)N1CCC[C@H]1C(=O)N[C@@H](CC(N)=O)C(=O)NCC(=O)N[C@@H]([C@@H](C)O)C(=O)N2` (stereo partly drawn) (cyclo(CFPNGTC[ξNle]FSDPPI); disulfide 1-7), the Ratio Ki was 4.5 in experiment [3]; 76 in experiment [4]; more than 5900 in [5]; 83 in experiment [6]; 5200 in experiment [7]. Further, the inhibition in experiment [8] was less than 20%. In addition, the Ki in experiment [9] was 7.7 nM; in [10] it was 130 nM; in [11], 140 nM; in [12], more than 10000 nM; in [13] it was 8900 nM; in [1], 1.7 nM.

In the case of `CCCCC1NC(=O)[C@@H]2CSSC[C@H](NC(=O)[C@H]([C@@H](C)CC)NC(=O)[C@@H]3CCCN3C(=O)[C@@H]3CCCN3C(=O)[C@H]([C@@H](C)CC)NC(=O)[C@H](CO)NC(=O)[C@H](Cc3ccccc3)NC1=O)C(=O)N[C@@H](Cc1ccccc1)C(=O)N1CCC[C@H]1C(=O)N[C@@H](CC(N)=O)C(=O)NCC(=O)N[C@@H]([C@@H](C)O)C(=O)N2` (stereo partly drawn) (cyclo(CFPNGTC[ξNle]FSIPPI); disulfide 1-7), the Ratio Ki is 78 in experiment [4], more than 11000 in [5], 2.1 in [6] and 13000 in experiment [7]. For the same molecule, the inhibition in experiment [8] was less than 20%. Moreover, the Ki in experiment [10] is 69 nM; in experiment [11] it was 1.9 nM; in experiment [12] it was more than 10000 nM; in [13], 12000 nM; in experiment [1] it was 0.89 nM.

With `CCCCC1NC(=O)[C@@H]2CSSC[C@H](NC(=O)[C@H]([C@@H](C)CC)NC(=O)[C@@H]3CCCN3C(=O)[C@@H]3CCCN3C(=O)[C@H](CC(=O)O)NC(=O)[C@H](CO)NC(=O)[C@H](Cc3ccc(NC(=N)N)cc3)NC1=O)C(=O)N[C@@H](Cc1ccccc1)C(=O)N1CCC[C@H]1C(=O)N[C@@H](CC(N)=O)C(=O)NCC(=O)N[C@@H]([C@@H](C)O)C(=O)N2` (stereo partly drawn) (cyclo(CFPNGTC[ξNle][Phe(4-guanidino)]SDPPI); disulfide 1-7), the inhibition entry in experiment [14] is “Active”. Further, the Ratio Ki in [15] was more than 6300; in experiment [16] it was more than 6300; in experiment [3], 12000; in [17], 360; in experiment [4], 460; in experiment [5], more than 6300. The figures for the Ratio Ki in [6] and in experiment [7] were more than 6300 and 27000, respectively. The inhibition in [18], in [19], in experiment [20] and in experiment [8] was less than 20% throughout. For the same molecule, the Ki in experiment [21] is more than 10000 nM; in experiment [22], more than 10000 nM; in experiment [9], 19600 nM; in experiment [10], 740 nM; in [11] it was more than 10000 nM; in [23], 580 nM. In addition, the figures for the Ki in experiment [12], in experiment [13] and in [1] were more than 10000 nM, 43000 nM and 1.6 nM, respectively.

In [1], `CC[C@H](C)[C@@H]1NC(=O)[C@@H]2CCCN2C(=O)[C@@H]2CCCN2C(=O)[C@H](CC(=O)O)NC(=O)[C@H](CO)NC(=O)[C@H](CCCNC(=N)N)NC(=O)[C@H]([C@@H](C)O)NC(=O)[C@@H]2CSSC[C@H](NC1=O)C(=O)N[C@@H](CC(N)=O)C(=O)N1CCC[C@H]1C(=O)N[C@@H](CC(N)=O)C(=O)NCC(=O)N[C@@H]([C@@H](C)O)C(=O)N2` (cyclo(CNPNGTCTRSDPPI); disulfide 1-7) yielded a Ki of 12 nM.

As to `CC[C@H](C)[C@@H]1NC(=O)[C@@H]2CCCN2C(=O)[C@@H]2CCCN2C(=O)[C@H]([C@@H](C)CC)NC(=O)[C@H](CO)NC(=O)[C@H](CCCNC(=N)N)NC(=O)[C@H]([C@@H](C)O)NC(=O)[C@@H]2CSSC[C@H](NC1=O)C(=O)N[C@@H](CC(N)=O)C(=O)N1CCC[C@H]1C(=O)N[C@@H](CC(N)=O)C(=O)NCC(=O)N[C@@H]([C@@H](C)O)C(=O)N2` (cyclo(CNPNGTCTRSIPPI); disulfide 1-7), the Ki in [1] was 490 nM.

The values above are taken from ChEMBL document CHEMBL4052586, “Design of Potent and Selective Cathepsin G Inhibitors Based on the Sunflower Trypsin Inhibitor-1 Scaffold” (J Med Chem, 2017).
